Laboratory results as given in ChEMBL document CHEMBL5252546, “Salutaxel, a Conjugate of Docetaxel and a Muramyl Dipeptide (MDP) Analogue, Acts as Multifunctional Prodrug That Inhibits Tumor Growth and Metastasis” (J Med Chem, 2018).
Active and inactive are the calls of the source. The rule behind the calls is not given here.

Key:
[1] = Toxicity in BALB/c mouse xenografted with human MDA-MB-231 cells assessed as body weight loss at 5.7 mg/kg,iv administrated once per week for 3 weeks; assay type: organism-based; settings: in vivo, 504 h
Method in brief: (§1)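 Nude BALB/c nu/nu mice received subcutaneous human tumour cells into the right flank. Dosing started at mean tumour volume of 100–120 mm3, iv once weekly for 3 weeks; the taxane arm was an equimolar control. Body weight and overt side effects were monitored. Mean ± SEM, n = 8.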

4T1 [2] = test: Antitumor activity against mouse 4T1 cells xenografted with BALB/c mouse assessed as decrease in tumor weight at 5.7 mg/kg,iv administrated once per week for 4 weeks; assay type: functional, organism-based
Method in brief: (§2)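 4T1 cells injected into mammary fat pads of BALB/c mice. Dosing iv once per week for 4 weeks, saline vehicle; single-agent arms were given alone or with the peptide component (5b or 6). Endpoints were body weight, tumour volume, tumour weight, lung metastatic nodule count and lung metastasis score. Mean ± SEM, n = 10; ANOVA and Student's t test.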

4T1 [3] = test: Antitumor activity against mouse 4T1 cells xenografted with BALB/c mouse assessed as reduction lung metastatic nodules at 5.7 mg/kg,iv administrated once per week for 4 weeks; assay type: functional, organism-based; method in brief: as §2
4T1 [4] = test: Antitumor activity against mouse 4T1 cells xenografted with BALB/c mouse assessed as inhibition of tumor growth at 5.7 mg/kg,iv in presence of compound 6 administrated once per week for 4 weeks; assay type: functional; settings: 4T1, 672 h; method in brief: as §2
[5] = Toxicity in BALB/c mouse xenografted with human HCT-116 cells assessed as side effects at 5.7 mg/kg,iv administrated once per week for 3 weeks; assay type: organism-based; settings: in vivo, 504 h; method in brief: as §1
in vivo = settings: mouse, plasma, iv, 5.7 mg/kg
[6] = Toxicity in HaM/ICR mouse assessed as effect on motor autonomic activity at 5 to 20 mg/kg,iv; assay type: organism-based; settings: in vivo, dose 5-20 mg/kg
[7] = Drug distribution in rat liver at 4 mg/kg,iv measured by 0.25 hrs; assay type: ADME, organism-based; settings: in vivo
Method in brief: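 Rats received 4 mg/kg iv. Parent drug and released docetaxel were assayed in tissues and plasma from the first sampling at 0.25 h to 24 h. The lower limit of quantitation was 200 ng/g.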

[8] = Volume of distribution at steady state in Beagle dog at 1 mg/kg,iv measured upto 24 hrs; assay type: ADME, organism-based, Canis lupus familiaris; settings: in vivo, read-out: Vdss
[9] = Clearance in female Beagle dog at 4 mg/kg,iv measured upto 24 hrs; assay type: ADME, organism-based, Canis lupus familiaris; settings: in vivo
Method in brief: (§3)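 Beagle dogs were given a single iv infusion at 1, 2 or 4 mg/kg. Plasma parent drug and released docetaxel were followed over time. Cmax, Tmax, AUC, MRT, t1/2, CL and Vss were reported by sex and for all dogs combined.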

[10] = Clearance in female Beagle dog at 2 mg/kg,iv measured upto 24 hrs; assay type: ADME, organism-based, Canis lupus familiaris; settings: in vivo; method in brief: as §3
[11] = Clearance in female rat at 8 mg/kg,iv measured upto 24 hrs; assay type: ADME, organism-based; settings: in vivo
Method in brief: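 Rats were given a single iv injection at 2, 4 or 8 mg/kg. Plasma parent drug and released docetaxel were followed over time. Cmax, Tmax, AUC, MRT, t1/2, CL and Vss were reported for males, females and all animals combined.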

[12] = Half life in Beagle dog at 4 mg/kg,iv measured upto 24 hrs; assay type: ADME, organism-based, Canis lupus familiaris; settings: in vivo
[13] = Half life in female Beagle dog at 2 mg/kg,iv measured upto 24 hrs; assay type: ADME, organism-based, Canis lupus familiaris; settings: in vivo
[14] = Half life in rat at 8 mg/kg,iv measured upto 24 hrs; assay type: ADME, organism-based; settings: in vivo
[15] = MRT (0 to infinity) in female Beagle dog at 4 mg/kg,iv measured upto 24 hrs; assay type: ADME, organism-based, Canis lupus familiaris; settings: in vivo
[16] = AUC (0-infinity) in female Beagle dog at 2 mg/kg,iv measured upto 24 hrs; assay type: ADME, organism-based, Canis lupus familiaris; set-up: time < 24 hrs, dose 2 mg/kg, route iv; settings: in vivo
Method in brief: (§4)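 Single iv dose: rats 2, 4 or 8 mg/kg by intravenous injection; Beagle dogs 1, 2 or 4 mg/kg by intravenous infusion. Plasma concentration–time data were analysed by sex and pooled. Reported parameters: Cmax, Tmax, AUC0−t, AUC0−∞, MRT0−∞, t1/2, CL, Vss, given as mean ± SD.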

[17] = AUC (0-infinity) in female Beagle dog at 1 mg/kg,iv measured upto 24 hrs; assay type: ADME, organism-based, Canis lupus familiaris; set-up: dose 1 mg/kg, time < 24 hrs, route iv; settings: in vivo; method in brief: as §4
4T1 [18] = test: Antitumor activity against mouse 4T1 cells xenografted with BALB/c mouse assessed as decrease in tumor weight at 10 mg/kg,iv administrated once per week for 4 weeks; assay type: functional, organism-based
Method in brief: (§5)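 4T1 cells injected into the mammary fat pad of BALB/c mice; iv saline vehicle or 5, 10 or 20 mg/kg once weekly for 4 weeks; body weight, tumour volume, tumour weight, lung metastatic nodule count and metastasis score recorded; n = 10, mean ± SEM, ANOVA and Student's t test.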

4T1 [19] = test: Antitumor activity against mouse 4T1 cells xenografted with BALB/c mouse assessed as inhibition of tumor growth at 5 mg/kg,iv administrated once per week for 4 weeks; assay type: functional; settings: 4T1, 672 h; method in brief: as §5
[20] = Drug metabolism in human hepatocytes assessed as docetaxel metabolite formation at 20 uM incubated for 180 mins; assay type: ADME, cell-based, Hepatocyte; settings: 3 h
[21] = Stability in human plasma assessed as compound remaining at 40 uM incubated for 6 hrs; assay type: ADME, cell-free
BT-474 = test: Antiproliferative activity against human BT-474 cells assessed inhibition of cell growth incubated for 72 hrs by SRB assay; assay type: functional, cell-based; settings: BT-474, 72 h
NCI-H23 = test: Antiproliferative activity against human NCI-H23 cells assessed inhibition of cell growth incubated for 72 hrs by SRB assay; assay type: functional, cell-based; settings: NCI-H23, 72 h
[22] = Acute toxicity in Sprague-Dawley rat assessed as lethal dose at iv administration; assay type: organism-based; settings: in vivo
Method in brief: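 Acute toxicity after a single intravenous administration. […] In dogs, an approximate lethal dose range was determined.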

4T1 [23] = test: Antitumor activity against mouse 4T1 cells implanted in BALB/c mouse assessed as decrease in spleen MDSC cells at 10 mg/kg,iv measured after 28 days (reference value: 38%); assay type: functional; set-up: scale not given: the % may be the effect or the level left; settings: time 28 day
4T1 [24] = test: Antitumor activity against mouse 4T1 cells implanted in BALB/c mouse assessed as decrease in spleen MDSC cells at 20 mg/kg,iv measured after 28 days (reference value: 38%); assay type: functional; set-up: scale not given: the % may be the effect or the level left; settings: time 28 day
4T1 [25] = test: Antitumor activity against mouse 4T1 cells implanted in BALB/c mouse assessed as decrease in tumor MMP2 expression level at 5 to 20 mg/kg,iv administrated once per week for 4 weeks by western blot assay; assay type: functional, organism-based; settings: dose 5-20 mg/kg
Method in brief: (§6)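 4T1 fat-pad model in BALB/c mice, iv once weekly for 4 weeks; MMP9, MMP2 and NOD1 in spleen, lung and tumour by western blot, β-actin loading control; bands averaged over five mice per group, representative of two independent experiments.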

4T1 [26] = test: Antitumor activity against mouse 4T1 cells implanted in BALB/c mouse assessed as increase in tumor NOD1 expression level at 5 to 20 mg/kg,iv administrated once per week for 4 weeks by western blot assay; assay type: functional, organism-based; settings: dose 5-20 mg/kg; method in brief: as §6
4T1 [27] = test: Antitumor activity against mouse 4T1 cells implanted in BALB/c mouse assessed as decrease in S100A9 mRNA expression in lung at 20 mg/kg,iv administrated qd for 2 days by qRT-PCR analysis; assay type: functional, organism-based; settings: time 2.0 day
Method in brief: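 Day 19 after 4T1 implantation, mice randomised into five groups; iv vehicle or 20 mg/kg plus ip C12-iE-DAP (50 μg/mouse) and MDP (100 μg/mouse) once daily for 2 days; killed after 48 h; lung mRNA for MMP8, MMP9, PROK2, S100A8, S100A9 and IL-1β by qPCR; mean ± SEM.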

CC(=O)O[C@@]12CO[C@@H]1C[C@H](O)[C@@]1(C)C(=O)[C@H](O)C3=C(C)[C@@H](OC(=O)[C@H](O)[C@@H](NC(=O)OC(C)(C)C)c4ccccc4)C[C@@](O)([C@@H](OC(=O)c4ccccc4)[C@H]21)C3(C)C [DOCETAXEL ANHYDROUS]
Activity [1]: Non-Toxic | Activity (4T1 [2]): Active | Activity (4T1 [3]): inactive | inhibition in vivo at 5.7 mg/kg (4T1 [4]): 15.4% | Activity [5]: Non-Toxic | AUC(0-t) at 72 h (in vivo): 2.24 µM·h

CC(=O)O[C@@]12CO[C@@H]1C[C@H](O)[C@@]1(C)C(=O)[C@H](O)C3=C(C)[C@@H](OC(=O)[C@H](OC(=O)CCC(=O)NCCCC[C@H](NC(=O)CC[C@@H](NC(=O)[C@H](C)NC(=O)/C=C/c4ccc(F)cc4Cl)C(N)=O)C(=O)O)[C@@H](NC(=O)OC(C)(C)C)c4ccccc4)C[C@@](O)([C@@H](OC(=O)c4ccccc4)[C@H]21)C3(C)C
Activity [6]: Non-Toxic | Drug uptake [7]: Active | Vd [8]: 0.169 L/kg | clearance [9]: 3.85 mL/min/kg | clearance [10]: 5.04 mL/min/kg | clearance [11]: 3.39 mL/min/kg | half-life [12]: 35.5 min | half-life [13]: 30.9 min | half-life [14]: 18.3 min | MRT inf [15]: 26 min | AUC(0-inf) [16]: 7020 ng·h/mL | AUC(0-inf) [17]: 1640 ng·h/mL | Activity (4T1 [18]): Active | inhibition in vivo at 5 mg/kg (4T1 [19]): 12% | Drug metabolism [20]: Metabolite_Detected | Stability [21]: Stable | IC50 (BT-474): 16.3 nM | IC50 (NCI-H23): 16.3 nM | LD50 [22]: 13.2 mg/kg | Activity (4T1 [23]): 20.2% | Activity (4T1 [24]): 10.1% | Activity (4T1 [25]): inactive | Activity (4T1 [26]): inactive | Activity (4T1 [27]): Active
